Among the data in ChEMBL document CHEMBL3856188, “Usnic Acid Derivatives with Cytotoxic and Antifungal Activities from the Lichen Usnea longissima” (J Nat Prod, 2016) are MIC50 and IC50 values, retold here.

Values after ≈ are worked out from the molar mass of the structure shown. A value given as a limit tells only on which side of the number the result lay.

One assay relates to Trichophyton rubrum. Put plainly: Antimicrobial activity against Trichophyton rubrum after 4 days by microdilution method. In kind it is functional. The settings on record: 96 h. (Broth dilution looks for growth in wells or tubes with falling amounts of substance.)
The nature of assay [1]: Cytotoxicity against human HepG2 cells assessed as cell growth inhibition after 48 hrs by MTT assay. In kind it is functional, cell-based. To be noted: HepG2, 48 h. The essentials:
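HepG2 cells seeded at 3 × 10^3 cells/well in DMEM with 10% FBS and grown 24 h, then exposed to compound for 48 h. MTT (5 mg/mL in PBS) added for 3 h, supernatant removed, formazan dissolved in DMSO with 10 min shaking, and OD read at 490 nm. Methotrexate served as positive control. Values given as IC50.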
For orientation: Tetrazolium assays rely on reduction of a dye to a coloured formazan, in cell work by metabolically active cells.

In the case of `CCO[C@@]12CC(=O)/C(=C(/C)N)C(=O)[C@]1(C)c1c(O)c(C(C)=O)c(O)c(C)c1O2`, the MIC50 – broadly, the lowest concentration that inhibits either 50% of growth or 50% of the strains tested, depending on the study – against Trichophyton rubrum was more than 200 µM.

Compound `CCO[C@@]12CC(=O)/C(=C(/C)N)C(=O)[C@]1(C)c1c(O)c(C)c(O)c(C(C)=O)c1O2` returned an MIC50 in the assay on Trichophyton rubrum of more than 200 µM. In addition, the IC50 (in general, the concentration needed to halve the response being measured) in assay [1] was determined as 50.2 µM.

As for `CCO[C@@]12CC(O)=C(C(C)=O)C(=O)[C@]1(C)c1c(O)c(C)c(O)c(C(C)=O)c1O2`, the MIC50 in the assay with Trichophyton rubrum is 41 µM (≈ 16 µg/mL).

Consider `COC(=O)CCCN/C(C)=C1\C(=O)C=C2Oc3c(C(C)=O)c(O)c(C)c(O)c3[C@@]2(C)C1=O`, for which the MIC50 against Trichophyton rubrum is more than 200 µM.

The compound `CCOC(=O)CCCN/C(C)=C1\C(=O)C[C@@]2(OCC)Oc3c(C(C)=O)c(O)c(C)c(O)c3[C@@]2(C)C1=O` showed an MIC50 in the assay on Trichophyton rubrum of more than 200 µM.

As to `CCO[C@@]12CC(O)=C(C(C)=O)C(=O)[C@]1(C)c1c(O)c(C(C)=O)c(O)c(C)c1O2`, the MIC50 with Trichophyton rubrum was 41 µM (≈ 16 µg/mL). Further, the IC50 in assay [1] was determined as 53.3 µM.

Consider `CCOC(=O)CCCN/C(C)=C1\C(=O)C=C2Oc3c(C(C)=O)c(O)c(C)c(O)c3[C@@]2(C)C1=O`, for which, in the assay with Trichophyton rubrum, the MIC50 is more than 200 µM.

Regarding `CC(=O)C1=C(O)C=C2Oc3c(C(C)=O)c(O)c(C)c(O)c3[C@@]2(C)C1=O` [(+)-USNIC ACID], the MIC50 in the assay with Trichophyton rubrum was more than 200 µM.

With `CN(Cc1cnc2nc(N)nc(N)c2n1)c1ccc(C(=O)N[C@@H](CCC(=O)O)C(=O)O)cc1` [METHOTREXATE], in assay [1], the IC50 is 15.8 µM.
